Data reported in ChEMBL document CHEMBL4823323, “Monocyclic Nitro-heteroaryl Nitrones with Dual Mechanism of Activation: Synthesis and Antileishmanial Activity” (ACS Med Chem Lett, 2021).
Values belong to the compound of their own block, whether it stands above or below them. Active and inactive are the calls of the source. No cut-off for these calls is given here.

Assays:
[1] = Cytotoxicity against BALB/c mouse peritoneal macrophages assessed as reduction in cell viability incubated for 72 hrs by resazurin dye based fluorescence assay; parameters: species or system Peritoneal macrophage
Summary of the method: (§1)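 CC50 values are means of three independent experiments, each in triplicate, ± standard error; selectivity index taken as macrophage CC50 divided by intracellular amastigote EC50.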

[2] = (§2) Selectivity index, ratio of CC50 for cytotoxicity against BALB/c mouse peritoneal macrophages assessed as reduction in cell viability incubated for 72 hrs by resazurin dye based fluorescence assay to IC50 for antileishmanial activity against intracellular Leishmania infantum MHOM/MA/67/ITMAP-263 amastigotes infected in BALB/c mouse peritoneal macrophage; type: toxicity; settings: read-out: Selectivity Index; summary of the method: as §1
Leishmania donovani [3] = assay: Antileishmanial activity against Leishmania donovani LdBOB derived from MHOM/SD/62/1 S-CL2D promastigotes overexpressing NTR2 incubated for 72 hrs by resazurin dye based assay; type: functional, organism-based
Summary of the method: (§3)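 IC50 is the mean ± standard error of three independent experiments, each run in triplicate.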

Leishmania infantum [4] = assay: Antileishmanial activity against intracellular Leishmania infantum MHOM/MA/67/ITMAP-263 amastigotes infected in BALB/c mouse peritoneal macrophage assessed as reduced parasite growth incubated for 72 hrs by PANOTIC staining based assay; type: functional, organism-based; settings: MHOM/MA/67/ITMAP-263, Peritoneal macrophage
Summary of the method: (§4)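 Values are averages of three independent experiments run in triplicate ± standard error.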

Leishmania amazonensis [5] = assay: Antileishmanial activity against Leishmania amazonensis MHOM/BR/77/LTB 0016 promastigotes assessed as inhibition of parasite growth incubated for 72 hrs by resazurin dye based assay; type: functional, organism-based; settings: MHOM/BR/77/LTB 0016, 72 h; summary of the method: as §4
Leishmania donovani [6] = assay: Selectivity index, ratio of IC50 for antileishmanial activity against wild type Leishmania donovani promastigotes to IC50 for antileishmanial activity against Leishmania donovani LdBOB derived from MHOM/SD/62/1 S-CL2D promastigotes overexpressing NTR1; type: functional
Leishmania donovani [7] = assay: Antileishmanial activity against Leishmania donovani LdBOB derived from MHOM/SD/62/1 S-CL2D promastigotes overexpressing NTR1 incubated for 72 hrs by resazurin dye based assay; type: functional, organism-based; summary of the method: as §3
[8] = as §2, with “amazonensis MHOM/BR/77/LTB 0016” for “infantum MHOM/MA/67/ITMAP-263”; type: toxicity; settings: read-out: Selectivity Index; summary of the method: as §1
Leishmania donovani [9] = assay: Antileishmanial activity against wild type Leishmania donovani promastigotes incubated for 72 hrs by resazurin dye based assay; type: functional, organism-based; summary of the method: as §3
Leishmania donovani [10] = assay: Selectivity index, ratio of IC50 for antileishmanial activity against wild type Leishmania donovani promastigotes to IC50 for antileishmanial activity against Leishmania donovani LdBOB derived from MHOM/SD/62/1 S-CL2D promastigotes overexpressing NTR2; type: functional
Leishmania infantum [11] = assay: Antileishmanial activity against Leishmania infantum MHOM/MA/67/ITMAP-263 promastigotes assessed as inhibition of parasite growth incubated for 72 hrs by resazurin dye based assay; type: functional, organism-based; settings: MHOM/MA/67/ITMAP-263, 72 h; summary of the method: as §4
Leishmania amazonensis [12] = assay: Antileishmanial activity against intracellular Leishmania amazonensis MHOM/BR/77/LTB 0016 amastigotes infected in BALB/c mouse peritoneal macrophage assessed as reduced parasite growth incubated for 72 hrs by PANOTIC staining based assay; type: functional, organism-based; settings: MHOM/BR/77/LTB 0016, Peritoneal macrophage; summary of the method: as §4
[13] = Electrochemical behavior of the compound in aprotic medium assessed as redox potential using glassy carbon electrode by cyclic voltammetry analysis; type: physicochemical
[14] = Metabolic stability in human liver S9 fraction assessed as drug recovery at pH 7.4 in the presence of NADPH cofactor measured upto 60 mins by LC/MS/MS analysis; type: ADME, subcellular; settings: s9, pH 7.4, 1 h
Leishmania amazonensis [15] = assay: Induction of ROS production in Leishmania amazonensis promastigotes measured by H2DCFDA probe based fluorescence analysis; type: functional; settings: time hrs <=4
Summary of the method: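 L. amazonensis promastigotes exposed to compounds at concentrations based on the anti-promastigote EC50, with ROS followed kinetically over 4 h using H2DCFDA fluorescence; means ± SD, n=3.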

Leishmania infantum [16] = assay: Antileishmanial activity in Leishmania infantum promastigotes intraperitoneally infected in BALB/c mouse assessed as reduced parasite load in spleen at 100 mg/kg, po twice a day followed by omeprazole administration 1 hr prior to test compound administration for 5 consecutive days relative to control; type: functional; parameters: scale not given: the % may be the effect or the level left; settings: time 5 day
Summary of the method: (§5)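 BALB/c mice (n=5) infected intraperitoneally with 1 × 10^8 L. infantum promastigotes; treatment began seven days post-infection. Oral omeprazole 10mg given 1 h before each oral dose of test compound (25, 50, 100 mg/kg) every 12 h for five consecutive days. Controls received vehicle or miltefosine 22mg/kg twice daily. Spleen and liver parasite load estimated by limiting dilution.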

[17] = Aqueous solubility of the compound at pH 7.4 measured after 24 hrs by UHPLC-HRMS analysis; type: physicochemical; settings: buffer
Leishmania infantum [18] = assay: Antileishmanial activity in Leishmania infantum promastigotes intraperitoneally infected in BALB/c mouse assessed as reduced parasite load in spleen at 50 mg/kg, po twice a day followed by omeprazole administration 1 hr prior to test compound administration for 5 consecutive days relative to control; type: functional; parameters: scale not given: the % may be the effect or the level left; settings: time 5 day; summary of the method: as §5
[19] = Chemical stability of the compound assessed as degradation product at pH 7 measured after 240 mins; type: physicochemical; settings: buffer, pH 7, 4 h
Leishmania infantum [20] = assay: Antileishmanial activity in Leishmania infantum promastigotes intraperitoneally infected in BALB/c mouse assessed as reduced parasite load in liver at 25 to 100 mg/kg, po twice a day followed by omeprazole administration 1 hr prior to test compound administration for 5 consecutive days relative to control; type: functional; parameters: scale not given: the % may be the effect or the level left; settings: dose 25-100 mg/kg, time 5 day; summary of the method: as §5
Peritoneal macrophage = assay: Induction of ROS production in mouse peritoneal macrophages at EC50 concentration measured upto 4 hrs by H2DCFDA probe based fluorescence analysis; type: functional, cell-based; settings: time hrs <=4
Summary of the method: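 Murine peritoneal macrophages incubated 4 h with 0.5×, 1× and 2× EC50 of compounds (concentrations taken from the anti-promastigote assay); ROS quantified with H2DCFDA; means ± SD, n=3.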

[21] = Stability in pooled mouse plasma at pH 7.4 assessed as parent compound remaining incubated for 240 mins by LC/MS/MS analysis; type: ADME, cell-free; settings: pH 7.4, 4 h
[22] = Chemical stability of the compound assessed as degradation product at pH 2 measured after 240 mins; type: physicochemical; settings: buffer, pH 2, 4 h

SMILES: O=[N+]([O-])c1ccc(/C=[N+](\[O-])Cc2ccccc2)s1
CC50 at 72 h [1]: 18.5 µM
selectivity ratio at 72 h [2]: 2.6
IC50 (Leishmania donovani [3]): 0.76 µM
IC50 (Leishmania infantum [4]): 7.18 µM
IC50 (Leishmania amazonensis [5]): 1.5 µM
Ratio IC50 (Leishmania donovani [6]): 1.3
IC50 (Leishmania donovani [7]): 0.3 µM
selectivity ratio at 72 h [8]: 3.4
IC50 (Leishmania donovani [9]): 0.41 µM
Ratio IC50 (Leishmania donovani [10]): 0.53
IC50 (Leishmania infantum [11]): 1.51 µM
IC50 (Leishmania amazonensis [12]): 5.42 µM

Activity [13]: -0.68 V
SMILES: C/[N+]([O-])=C\c1ccc([N+](=O)[O-])cc1
CC50 at 72 h [1]: > 100 µM
IC50 (Leishmania amazonensis [5]): > 100 µM
IC50 (Leishmania infantum [11]): > 100 µM

SMILES: CCCCCCCCCCCCCCCCOP(=O)([O-])OCC[N+](C)(C)C [MILTEFOSINE]
CC50 at 72 h [1]: 96.5 µM
selectivity ratio at 72 h [2]: 193
IC50 (Leishmania infantum [4]): 0.5 µM
IC50 (Leishmania amazonensis [5]): 7.01 µM
selectivity ratio at 72 h [8]: 28
IC50 (Leishmania infantum [11]): 9.81 µM
IC50 (Leishmania amazonensis [12]): 3.4 µM

SMILES: C/[N+]([O-])=C/c1ccc([N+](=O)[O-])o1
CC50 at 72 h [1]: 49.9 µM
Stabilty [14]: Stable
selectivity ratio at 72 h [2]: 295
Activity [13]: -0.62 V
Activity (Leishmania amazonensis [15]): inactive
Activity (Leishmania infantum [16]): 95%
solubility at 24 h [17]: > 10 µM
IC50 (Leishmania donovani [3]): 0.19 µM
IC50 (Leishmania infantum [4]): 0.17 µM
Activity (Leishmania infantum [18]): 76.6%
Drug degradation [19]: > 25%
IC50 (Leishmania amazonensis [5]): 9.37 µM
Activity (Leishmania infantum [20]): >75%
Ratio IC50 (Leishmania donovani [6]): 38
Activity (Peritoneal macrophage): inactive
Stabilty [21]: Stable
IC50 (Leishmania donovani [7]): 0.03 µM
selectivity ratio at 72 h [8]: 47
Drug degradation [22]: 40%
IC50 (Leishmania donovani [9]): 1.16 µM
Ratio IC50 (Leishmania donovani [10]): 6.1
IC50 (Leishmania infantum [11]): 0.88 µM
IC50 (Leishmania amazonensis [12]): 1.07 µM

SMILES: O=Cc1ccco1 [FURFURAL]
IC50 (Leishmania amazonensis [5]): > 100 µM
IC50 (Leishmania infantum [11]): > 100 µM

SMILES: O=[N+]([O-])c1ccc(/C=[N+](\[O-])Cc2ccccc2)o1
CC50 at 72 h [1]: 31.9 µM
selectivity ratio at 72 h [2]: 5.7
IC50 (Leishmania donovani [3]): 1.33 µM
IC50 (Leishmania infantum [4]): 4.49 µM
IC50 (Leishmania amazonensis [5]): 0.21 µM
Ratio IC50 (Leishmania donovani [6]): 0.81
IC50 (Leishmania donovani [7]): 1.22 µM
selectivity ratio at 72 h [8]: 15.6
IC50 (Leishmania donovani [9]): 0.99 µM
Ratio IC50 (Leishmania donovani [10]): 0.74
IC50 (Leishmania infantum [11]): 0.22 µM
IC50 (Leishmania amazonensis [12]): 2.04 µM

Activity [13]: -0.38 V
SMILES: O=Cc1ccc([N+](=O)[O-])o1
CC50 at 72 h [1]: 27.8 µM
IC50 (Leishmania amazonensis [5]): 25.2 µM
selectivity ratio at 72 h [8]: < 0.5
IC50 (Leishmania infantum [11]): 25.7 µM
IC50 (Leishmania amazonensis [12]): > 57.9 µM

Activity [13]: -0.58 V
SMILES: O=Cc1ccc([N+](=O)[O-])cc1
IC50 (Leishmania amazonensis [5]): > 100 µM
IC50 (Leishmania infantum [11]): > 100 µM

SMILES: CC(C)(C)/[N+]([O-])=C/c1ccc([N+](=O)[O-])s1
CC50 at 72 h [1]: 29.8 µM
Activity [13]: -0.64 V
Activity (Leishmania amazonensis [15]): inactive
IC50 (Leishmania donovani [3]): 0.31 µM
IC50 (Leishmania amazonensis [5]): 11.3 µM
Ratio IC50 (Leishmania donovani [6]): 17
Activity (Peritoneal macrophage): inactive
IC50 (Leishmania donovani [7]): 0.27 µM
IC50 (Leishmania donovani [9]): 4.55 µM
Ratio IC50 (Leishmania donovani [10]): 18
IC50 (Leishmania infantum [11]): 13.3 µM

SMILES: O=Cc1cccs1 [2-THIOPHENENECARBOXALDEHYDE]
IC50 (Leishmania amazonensis [5]): > 100 µM
IC50 (Leishmania infantum [11]): > 100 µM

SMILES: O=Cc1ccc([N+](=O)[O-])s1
CC50 at 72 h [1]: 6.25 µM
IC50 (Leishmania amazonensis [5]): 5.11 µM
selectivity ratio at 72 h [8]: < 0.5
IC50 (Leishmania infantum [11]): 1.39 µM
IC50 (Leishmania amazonensis [12]): > 11.5 µM

SMILES: C/[N+]([O-])=C/c1ccc([N+](=O)[O-])s1
CC50 at 72 h [1]: 24.2 µM
Activity [13]: -0.61 V
Activity (Leishmania amazonensis [15]): inactive
IC50 (Leishmania donovani [3]): 0.25 µM
IC50 (Leishmania amazonensis [5]): 9.72 µM
Ratio IC50 (Leishmania donovani [6]): 4.6
Activity (Peritoneal macrophage): inactive
IC50 (Leishmania donovani [7]): 0.24 µM
selectivity ratio at 72 h [8]: 6
IC50 (Leishmania donovani [9]): 1.12 µM
Ratio IC50 (Leishmania donovani [10]): 4.5
IC50 (Leishmania infantum [11]): 3.45 µM
IC50 (Leishmania amazonensis [12]): 3.81 µM

SMILES: CC1CS(=O)(=O)CCN1/N=C/c1ccc([N+](=O)[O-])o1 (configuration not stated) [NIFURTIMOX]
Ratio IC50 (Leishmania donovani [6]): 17
IC50 (Leishmania donovani [7]): 0.11 µM
IC50 (Leishmania donovani [9]): 1.89 µM

SMILES: CC(C)(C)/[N+]([O-])=C/c1ccc([N+](=O)[O-])o1
CC50 at 72 h [1]: 108 µM
selectivity ratio at 72 h [2]: 5670
Activity [13]: -0.67 V
Activity (Leishmania amazonensis [15]): inactive
IC50 (Leishmania donovani [3]): 0.04 µM
IC50 (Leishmania infantum [4]): 0.019 µM
IC50 (Leishmania amazonensis [5]): 1.99 µM
Ratio IC50 (Leishmania donovani [6]): 17
Activity (Peritoneal macrophage): inactive
IC50 (Leishmania donovani [7]): 0.05 µM
selectivity ratio at 72 h [8]: 39
IC50 (Leishmania donovani [9]): 0.87 µM
Ratio IC50 (Leishmania donovani [10]): 21
IC50 (Leishmania infantum [11]): 0.36 µM
IC50 (Leishmania amazonensis [12]): 2.76 µM

SMILES: C/[N+]([O-])=C/c1cccs1
CC50 at 72 h [1]: > 100 µM
IC50 (Leishmania amazonensis [5]): > 100 µM
IC50 (Leishmania infantum [11]): > 100 µM

SMILES: C/[N+]([O-])=C/c1ccco1
CC50 at 72 h [1]: > 100 µM
IC50 (Leishmania amazonensis [5]): > 100 µM
IC50 (Leishmania infantum [11]): > 100 µM

SMILES: C[C@]1(COc2ccc(N3CCC(Oc4ccc(OC(F)(F)F)cc4)CC3)cc2)Cn2cc([N+](=O)[O-])nc2O1 [DELAMANID]
IC50 (Leishmania donovani [3]): 0.00012 µM
IC50 (Leishmania donovani [9]): 0.0015 µM
Ratio IC50 (Leishmania donovani [10]): 12.5
